Assay results: ChEMBL document CHEMBL2034857, “Discovery of the macrocycle (9E)-15-(2-(pyrrolidin-1-yl)ethoxy)-7,12,25-trioxa-19,21,24-triaza-tetracyclo[18.3.1.1(2,5).1(14,18)]hexacosa-1(24),2,4,9,14(26),15,17,20,22-nonaene (SB1578), a potent inhibitor of janus kinase 2/fms-like tyrosine kinase-3 (JAK2/FLT3) for the treatment of rheumatoid …” (J Med Chem, 2012); call rule not given here

Legend:
HL-60 = test: Antiproliferative activity against human HL60 cells expressing FLT3 after 48 hrs by luciferase reporter gene assay; assay type: functional; conditions: HL-60, 48 h
[1] = AUC (0 to infinity) in Wistar rat at 50 mg/kg, po; assay type: ADME, organism-based; set-up: dose 50 mg/kg, route oral, time infinity; conditions: plasma
Procedure, shortened: (§1)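 Single oral gavage at 50 (mouse, rat), 5 (dog) or 20 (monkey) mg/kg; rodents and monkeys received suspensions in 0.5% methylcellulose/0.1% Tween 80, dogs gelatin capsules. Serial blood taken 0–24 h into K3EDTA, plasma stored at −70 °C. Parameters estimated by noncompartmental analysis, n = 3 per species (mouse values from mean concentration–time data, 3 mice per time point).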

Cytochrome P450 3A4 [2] = target: T1, Cytochrome P450 3A4 (Homo sapiens, UniProt P08684); test: Inhibition of CYP3A4 in human liver microsomes using testosterone as substrate by fluorescence detection assay; assay type: ADME, Microsome
T1 sequence (P08684 whole entry): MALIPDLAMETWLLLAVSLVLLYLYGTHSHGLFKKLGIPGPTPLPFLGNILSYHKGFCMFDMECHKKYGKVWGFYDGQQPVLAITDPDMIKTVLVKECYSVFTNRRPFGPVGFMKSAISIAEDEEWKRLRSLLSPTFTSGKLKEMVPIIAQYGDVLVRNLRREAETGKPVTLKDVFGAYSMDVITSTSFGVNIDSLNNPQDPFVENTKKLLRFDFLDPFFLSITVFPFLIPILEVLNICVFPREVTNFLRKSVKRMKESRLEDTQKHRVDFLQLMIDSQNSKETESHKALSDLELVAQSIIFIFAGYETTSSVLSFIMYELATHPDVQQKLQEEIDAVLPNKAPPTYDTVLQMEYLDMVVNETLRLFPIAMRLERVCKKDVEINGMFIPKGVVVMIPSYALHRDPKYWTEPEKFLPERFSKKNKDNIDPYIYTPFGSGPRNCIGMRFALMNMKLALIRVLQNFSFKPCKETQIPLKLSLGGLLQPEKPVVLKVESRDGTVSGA
Procedure, shortened: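 Human liver microsomes at 0.25 mg/mL for CYP3A4, incubated with test compound at 0.001, 0.01, 0.1, 1.0, 5, 10 and 25 μM. IC50 is the concentration giving 50% inhibition, calculated from the decrease in metabolite formation relative to vehicle control.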

[3] = Cmax in BALB/c nude mouse at 50 mg/kg, po; assay type: ADME, organism-based; set-up: dose 50 mg/kg, route oral; conditions: in vivo; procedure, shortened: as §1
Cytochrome P450 2D6 = Cytochrome P450 2D6 (Homo sapiens, UniProt P10635); test: Inhibition of CYP2D6 in human liver microsomes using dextromethorphan as substrate by LC-MS/MS analysis; assay type: ADME, Microsome
Cytochrome P450 2D6, sequence (P10635 whole entry): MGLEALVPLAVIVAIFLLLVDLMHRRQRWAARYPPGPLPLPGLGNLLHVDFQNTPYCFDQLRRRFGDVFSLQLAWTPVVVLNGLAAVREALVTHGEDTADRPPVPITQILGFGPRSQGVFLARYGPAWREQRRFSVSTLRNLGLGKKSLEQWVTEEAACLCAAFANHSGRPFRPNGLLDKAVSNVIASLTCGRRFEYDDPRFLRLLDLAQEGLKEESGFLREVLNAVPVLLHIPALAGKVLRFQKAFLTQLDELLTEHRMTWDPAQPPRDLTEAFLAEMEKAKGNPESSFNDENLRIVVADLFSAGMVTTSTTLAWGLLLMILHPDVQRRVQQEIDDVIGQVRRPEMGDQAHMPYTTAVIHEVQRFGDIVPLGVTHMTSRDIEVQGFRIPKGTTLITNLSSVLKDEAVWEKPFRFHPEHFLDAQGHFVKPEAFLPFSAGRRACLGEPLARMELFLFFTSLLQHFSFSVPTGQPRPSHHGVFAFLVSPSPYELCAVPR

[4] = target: T2, Receptor-type tyrosine-protein kinase FLT3 (Homo sapiens, UniProt P36888); test: Inhibition of recombinant FLT3 using poly(Glu,Tyr) as substrate after 2 hrs by luminometric assay
T2 sequence (P36888 whole entry): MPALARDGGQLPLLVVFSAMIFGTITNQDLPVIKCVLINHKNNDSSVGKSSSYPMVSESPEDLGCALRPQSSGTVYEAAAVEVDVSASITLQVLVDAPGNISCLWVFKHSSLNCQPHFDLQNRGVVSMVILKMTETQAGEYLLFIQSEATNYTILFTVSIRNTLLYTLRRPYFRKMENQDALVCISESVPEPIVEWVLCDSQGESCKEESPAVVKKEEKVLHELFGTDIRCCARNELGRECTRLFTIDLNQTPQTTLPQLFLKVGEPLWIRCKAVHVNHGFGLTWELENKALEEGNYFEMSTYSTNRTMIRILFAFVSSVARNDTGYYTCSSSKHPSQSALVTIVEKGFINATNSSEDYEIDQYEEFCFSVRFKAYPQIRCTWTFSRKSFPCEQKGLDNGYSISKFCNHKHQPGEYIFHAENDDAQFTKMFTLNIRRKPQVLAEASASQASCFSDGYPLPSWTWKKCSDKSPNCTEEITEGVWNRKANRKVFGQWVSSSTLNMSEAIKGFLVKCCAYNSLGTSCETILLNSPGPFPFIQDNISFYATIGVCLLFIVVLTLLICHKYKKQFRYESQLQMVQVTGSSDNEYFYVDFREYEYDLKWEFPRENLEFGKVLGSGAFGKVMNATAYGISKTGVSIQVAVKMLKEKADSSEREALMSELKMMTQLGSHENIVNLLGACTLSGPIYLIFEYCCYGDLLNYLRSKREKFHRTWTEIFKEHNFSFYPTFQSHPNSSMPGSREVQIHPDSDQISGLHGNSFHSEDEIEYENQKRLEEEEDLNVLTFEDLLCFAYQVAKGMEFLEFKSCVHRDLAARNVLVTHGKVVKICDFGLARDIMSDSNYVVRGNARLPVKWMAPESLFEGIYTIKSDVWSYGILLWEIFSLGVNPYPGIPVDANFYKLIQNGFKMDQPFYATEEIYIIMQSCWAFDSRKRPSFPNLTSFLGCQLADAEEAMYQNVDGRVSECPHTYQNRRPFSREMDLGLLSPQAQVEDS

Cytochrome P450 3A4 [5] = target: T1, Cytochrome P450 3A4; test: Induction of CYP3A4 in human liver microsomes; assay type: ADME, Microsome

## C1=C2COC/C=C/COCc3cc(ccc3OCCN3CCCC3)Nc3nccc(n3)C(=C1)O2 (mixture of isomers) [CT-1578]
HL-60
  GI50: 850 nM
[1]
  AUC(0-inf): 1500 ng·h/mL
Cytochrome P450 3A4 [2]
  IC50: > 10000 nM
[3]
  Cmax: 1230 ng/mL
Cytochrome P450 2D6
  IC50: > 10000 nM
[4]
  IC50: 60 nM
Cytochrome P450 3A4 [5]
  Activity: Not Active
